Molecules are shown by their SMILES. Values after ≈ are worked out from the molar mass of the structure shown.

From ChEMBL document CHEMBL3091449, “Synthesis and antimicrobial profile of N-substituted imidazolium oximes and their monoquaternary salts against multidrug resistant bacteria” (2013) come the findings set out here.

Holding throughout (assay type): functional
Assay [1] relates to Aeromonas hydrophila. Briefly: Antibacterial activity against Aeromonas hydrophila FNSST 014 after 18 to 24 hrs by two-fold broth microdilution assay. A digest of the protocol: (§1)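 CLSI two-fold broth microdilution was used. Compounds were dissolved in DMSO, brought to 10 mg/mL in medium, then serially diluted in Mueller Hinton broth over 400–0.09 µg/mL. Overnight MHB cultures were diluted to 10^6 CFU/mL, and 10 µL was added per well. Plates were incubated 18–24 h at 37 °C, then 0.2 mg/mL INT was added for 30 min at 37 °C. MIC was the lowest concentration with no visible growth or pink colour, triplicate.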
(In broth dilution the organism is exposed to a series of concentrations in liquid medium.)

For assay [2], the system named is Pseudomonas aeruginosa. Briefly: Antibacterial activity against Pseudomonas aeruginosa FNSST 982 after 18 to 24 hrs by two-fold broth microdilution assay. In a few lines:
as §1

In assay [3] the test system is Klebsiella pneumoniae. Put plainly: Antibacterial activity against Klebsiella pneumoniae FNSST 011 after 18 to 24 hrs by two-fold broth microdilution assay. A digest of the protocol:
as §1

In assay [4] the test system is Escherichia coli. Put plainly: Antibacterial activity against Escherichia coli FNSST 982 after 18 to 24 hrs by two-fold broth microdilution assay. A digest of the protocol: as §1
The subject of assay [5] is Clostridium perfringens. Put plainly: Antibacterial activity against Clostridium perfringens FNSST 4999 after 18 to 24 hrs by two-fold broth microdilution assay. In a few lines:
(§2)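 CLSI two-fold broth microdilution. Compounds dissolved in DMSO, 10 mg/mL stock, serially diluted to 400–0.09 µg/mL in Mueller Hinton broth. Wells inoculated with 10^6 CFU/mL bacteria and incubated 18–24 h at 37 °C. 0.2 mg/mL INT added for 30 min. MIC taken as the lowest concentration with no visible growth or pink colour. Triplicate.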

For assay [6], the system named is Staphylococcus aureus. Put plainly: Antibacterial activity against Staphylococcus aureus ATCC 25923 after 18 to 24 hrs by two-fold broth microdilution assay. A digest of the protocol:
as §1

The subject of assay [7] is Enterococcus faecalis. Briefly: Antibacterial activity against Enterococcus faecalis ATCC 29212 after 18 to 24 hrs by two-fold broth microdilution assay. In a few lines:
as §1

Assay [8] relates to Bacillus cereus. Briefly: Antibacterial activity against Bacillus cereus ATCC 11778 after 18 to 24 hrs by two-fold broth microdilution assay. A digest of the protocol: as §1
The subject of another assay is Aspergillus fumigatus. Briefly: Antifungal activity against Aspergillus fumigatus FNSST 3833 assessed as diameter of zone of inhibition at 250 ug/disc after 72 hrs by disc diffusion method. The note with it: FNSST 3833, 72 h, read-out: DIZ. In a few lines: (§3)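 Fungi were grown overnight at 30 °C in Sabouraud dextrose broth to 10^4 cfu/mL, and 100 µL was spread on Sabouraud dextrose agar. 6 mm discs carried 250 µg (25 µL of a 10 mg/mL stock in 96% ethanol), with ethanol as the negative control. Incubation was at 30 °C for 48 h (yeast) or 72 h (molds). Zone diameter was read including the disc, in triplicate, mean ± SE.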

In another assay the test system is Talaromyces funiculosus. Briefly: Antifungal activity against Penicillium funiculosum FNSST 3724 assessed as diameter of zone of inhibition at 250 ug/disc after 72 hrs by disc diffusion method. The note with it: FNSST 3724, 72 h, read-out: DIZ. A digest of the protocol:
as §3

For assay [9], the system named is Aeromonas hydrophila. Briefly: Antibacterial activity against Aeromonas hydrophila FNSST 014 assessed as diameter of zone of inhibition at 250 ug/disc after 24 hrs by disc diffusion method. The following applies: FNSST 014, 24 h, read-out: DIZ. A digest of the protocol: (§4)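 Bacteria were grown overnight at 37 °C in TSB to about 10^6 cfu/mL, and 100 µL was spread on Mueller Hinton agar. Sterile 6 mm discs were each loaded with 25 µL of a 10 mg/mL stock in 96% ethanol, giving 250 µg/disc. Ethanol served as the negative control. Plates were incubated 24 h at 37 °C. Inhibition zone diameter was measured including the disc, in triplicate, as mean ± SE.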
Background: Agar diffusion results depend on both activity and mobility in agar.

The test system of assay [10] is Pseudomonas aeruginosa. Put plainly: Antibacterial activity against Pseudomonas aeruginosa FNSST 982 assessed as diameter of zone of inhibition at 250 ug/disc after 24 hrs by disc diffusion method. The note with it: FNSST 982, 24 h, read-out: DIZ. In a few lines:
as §4

Assay [11] has as its system Klebsiella pneumoniae. Briefly: Antibacterial activity against Klebsiella pneumoniae FNSST 011 assessed as diameter of zone of inhibition at 250 ug/disc after 24 hrs by disc diffusion method. The note with it: FNSST 011, 24 h, read-out: DIZ. In a few lines: as §4
The subject of assay [12] is Escherichia coli. Put plainly: Antibacterial activity against Escherichia coli FNSST 982 assessed as diameter of zone of inhibition at 250 ug/disc after 24 hrs by disc diffusion method. The following applies: FNSST 982, 24 h, read-out: DIZ. In a few lines:
as §4

For assay [13], the system named is Clostridium perfringens. Put plainly: Antibacterial activity against Clostridium perfringens FNSST 4999 assessed as diameter of zone of inhibition at 250 ug/disc after 24 hrs by disc diffusion method. The note with it: FNSST 4999, 24 h, read-out: DIZ. In a few lines:
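Disc diffusion per CLSI: 100 µL of 10^6 cfu/mL bacterial suspension spread on Mueller Hinton agar. 6 mm discs loaded with 25 µL of 10 mg/mL compound stock in 96% ethanol (250 µg/disc); ethanol as negative control. Incubated 24 h at 37 °C. Inhibition zone diameter measured in mm including the disc, triplicate, reported as mean ± SE.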

Assay [14] concerns Staphylococcus aureus. Put plainly: Antibacterial activity against Staphylococcus aureus ATCC 25923 assessed as diameter of zone of inhibition at 250 ug/disc after 24 hrs by disc diffusion method. The note with it: ATCC 25923, 24 h, read-out: DIZ. In a few lines:
as §4

Assay [15] concerns Enterococcus faecalis. Briefly: Antibacterial activity against Enterococcus faecalis ATCC 29212 assessed as diameter of zone of inhibition at 250 ug/disc after 24 hrs by disc diffusion method. The following applies: ATCC 29212, 24 h, read-out: DIZ. A digest of the protocol:
as §4

Assay [16] relates to Bacillus cereus. Put plainly: Antibacterial activity against Bacillus cereus ATCC 11778 assessed as diameter of zone of inhibition at 250 ug/disc after 24 hrs by disc diffusion method. The note with it: ATCC 11778, 24 h, read-out: DIZ. In a few lines: as §4
For another assay, the system named is Candida albicans. Put plainly: Antifungal activity against Candida albicans ATCC 10231 assessed as diameter of zone of inhibition at 250 ug/disc after 48 hrs by disc diffusion method. The following applies: ATCC 10231, 48 h, read-out: DIZ. A digest of the protocol: as §3
Assay [17] deals with Pseudomonas aeruginosa. Briefly: Antibacterial activity against GIM-1 expressing Pseudomonas aeruginosa isolate 197 after 18 to 24 hrs by two-fold broth microdilution assay. A digest of the protocol: as §1
The subject of another assay is Acinetobacter baumannii. Briefly: Antibacterial activity against SIM-1 expressing Acinetobacter baumannii isolate 170 after 18 to 24 hrs by two-fold broth microdilution assay. A digest of the protocol: as §2
Assay [18] deals with Escherichia coli. Briefly: Antibacterial activity against […] expressing Escherichia coli isolate 235 after 18 to 24 hrs by two-fold broth microdilution assay. A digest of the protocol: as §2
Assay [19] has as its system Escherichia coli. Briefly: Antibacterial activity against TEM-1/SHV-12 expressing Escherichia coli isolate 237 after 18 to 24 hrs by two-fold broth microdilution assay. A digest of the protocol: as §2
In assay [20] the test system is Escherichia coli. Put plainly: Antibacterial activity against […] expressing Escherichia coli isolate 4024 after 18 to 24 hrs by two-fold broth microdilution assay. A digest of the protocol: as §2
For assay [21], the system named is Aeromonas caviae. Briefly: Antibacterial activity against TEM-1/CTX-M-15 expressing Aeromonas caviae isolate 260 after 18 to 24 hrs by two-fold broth microdilution assay. A digest of the protocol:
as §1

Assay [22] concerns Aeromonas caviae. Briefly: Antibacterial activity against […] expressing Aeromonas caviae isolate 258 after 18 to 24 hrs by two-fold broth microdilution assay. A digest of the protocol: as §1
In assay [23] the test system is Aeromonas hydrophila. Put plainly: Antibacterial activity against TEM-1/SHV-12 expressing Aeromonas hydrophila isolate 268 after 18 to 24 hrs by two-fold broth microdilution assay. In a few lines: as §1
The next assay has as its system Kluyvera intermedia. Briefly: Antibacterial activity against TEM-1/SHV-12/[…] expressing Enterobacter intermedius isolate 243 after 18 to 24 hrs by two-fold broth microdilution assay. A digest of the protocol: as §1
Assay [24] concerns Enterobacter cloacae. Briefly: Antibacterial activity against CTX-15 expressing Enterobacter cloacae isolate 51 after 18 to 24 hrs by two-fold broth microdilution assay.
The subject of assay [25] is Enterobacter cloacae. Put plainly: Antibacterial activity against TEM-1/CTX-M-15 expressing Enterobacter cloacae isolate 62 after 18 to 24 hrs by two-fold broth microdilution assay.
Assay [26] deals with Enterobacter cloacae. Put plainly: Antibacterial activity against TEM-1/SHV-12 expressing Enterobacter cloacae isolate 306 after 18 to 24 hrs by two-fold broth microdilution assay.
The test system of assay [27] is Klebsiella pneumoniae. Briefly: Antibacterial activity against TEM-1/SHV-12 expressing Klebsiella pneumoniae isolate 303 after 18 to 24 hrs by two-fold broth microdilution assay. A digest of the protocol: as §1
Assay [28] has as its system Stenotrophomonas maltophilia. Briefly: Antibacterial activity against […] expressing Stenotrophomonas maltophilia isolate 125 after 18 to 24 hrs by two-fold broth microdilution assay. A digest of the protocol: as §1

The term MIC denotes the lowest concentration that inhibits growth of the organism. Read a high MIC as a need for much substance. As for `Cc1ccc(-n2ccnc2/C=N/O)cc1`, the MIC in the assay with Aeromonas hydrophila [1] is 25 µg/mL (≈ 124 µM); in the assay on Pseudomonas aeruginosa [2] it was 50 µg/mL (≈ 248 µM); against Klebsiella pneumoniae [3], 100 µg/mL (≈ 497 µM); in the assay on Escherichia coli [4], 25 µg/mL (≈ 124 µM); against Clostridium perfringens [5], 100 µg/mL (≈ 497 µM); in the assay with Staphylococcus aureus [6] it was 32 µg/mL (≈ 159 µM). In addition, the MIC in the assay with Enterococcus faecalis [7] and against Bacillus cereus [8] was 50 µg/mL (≈ 248 µM) throughout. The zone of inhibition at 250 µg/disc in the assay on Aspergillus fumigatus worked out at 16.3 mm; with Talaromyces funiculosus, 15.4 mm; in the assay with Aeromonas hydrophila [9] it was 15.7 mm; in the assay with Pseudomonas aeruginosa [10], 10.9 mm; with Klebsiella pneumoniae [11], 9.3 mm; in the assay with Escherichia coli [12], 14.9 mm. Also, the zone of inhibition at 250 µg/disc with Clostridium perfringens [13] was 12.6 mm; with Staphylococcus aureus [14] it was 18.5 mm; in the assay on Enterococcus faecalis [15] it was 13.8 mm; in the assay on Bacillus cereus [16], 14.6 mm; in the assay on Candida albicans, 20.2 mm.

`C[C@@H](O)[C@H]1C(=O)N2C(C(=O)O)=C(S[C@@H]3CN[C@H](C(=O)N(C)C)C3)[C@H](C)[C@H]12` [MEROPENEM]: the MIC was above 8 µg/mL against Pseudomonas aeruginosa [17]; 16 µg/mL (≈ 41.7 µM) with Acinetobacter baumannii; 0.12 µg/mL (≈ 0.313 µM) in the assay on Escherichia coli [18]; 1 µg/mL (≈ 2.61 µM) in the assay on Escherichia coli [19]; 0.12 µg/mL (≈ 0.313 µM) in the assay with Escherichia coli [20]; 1 µg/mL (≈ 2.61 µM) in the assay with Aeromonas caviae [21]. In addition, the MIC in the assay on Aeromonas caviae [22] turned out to be 0.125 µg/mL (≈ 0.326 µM); against Aeromonas hydrophila [23] it was 0.06 µg/mL (≈ 0.156 µM); in the assay with Kluyvera intermedia it was 0.12 µg/mL (≈ 0.313 µM); in the assay with Enterobacter cloacae [24], 0.25 µg/mL (≈ 0.652 µM); in the assay with Enterobacter cloacae [25] it was 0.5 µg/mL (≈ 1.3 µM); against Enterobacter cloacae [26] it was 0.25 µg/mL (≈ 0.652 µM). Also, the figures for the MIC (with Klebsiella pneumoniae [27]; in assay [28]) were 0.12 µg/mL (≈ 0.313 µM) and 128 µg/mL (≈ 334 µM), respectively.

For `C[C@@H](O)[C@H]1C(=O)N2C(C(=O)O)=C(SCCNC=N)C[C@H]12` [IMIPENEM ANHYDROUS], the MIC is above 8 µg/mL in the assay with Pseudomonas aeruginosa [17]; 8 µg/mL (≈ 26.7 µM) against Acinetobacter baumannii; 0.06 µg/mL (≈ 0.2 µM) in the assay on Escherichia coli [18]; 0.125 µg/mL (≈ 0.418 µM) in the assay on Escherichia coli [19]; 2 µg/mL (≈ 6.68 µM) in the assay with Aeromonas caviae [21]; 0.25 µg/mL (≈ 0.835 µM) in the assay with Aeromonas caviae [22]. The MIC against Aeromonas hydrophila [23] was determined as 0.06 µg/mL (≈ 0.2 µM); in the assay with Kluyvera intermedia it was 0.12 µg/mL (≈ 0.401 µM); in the assay on Enterobacter cloacae [24], 8 µg/mL (≈ 26.7 µM); in the assay on Enterobacter cloacae [25], 0.25 µg/mL (≈ 0.835 µM); with Enterobacter cloacae [26], 0.25 µg/mL (≈ 0.835 µM); with Klebsiella pneumoniae [27], 0.12 µg/mL (≈ 0.401 µM). The molecule also had a minimum inhibitory concentration (MIC) in [28] of 0.12 µg/mL (≈ 0.401 µM).
